Data on 15 molecules can be found in ChEMBL document CHEMBL4130563, “Structure-Based Design and Synthesis of New Estrane-Pyridine Derivatives as Cytochrome P450 (CYP) 1B1 Inhibitors” (ACS Med Chem Lett, 2017).

Data set [1] deals with T1, CYP1B1 (Homo sapiens, UniProt Q16678).
T1 sequence (Q16678 whole entry): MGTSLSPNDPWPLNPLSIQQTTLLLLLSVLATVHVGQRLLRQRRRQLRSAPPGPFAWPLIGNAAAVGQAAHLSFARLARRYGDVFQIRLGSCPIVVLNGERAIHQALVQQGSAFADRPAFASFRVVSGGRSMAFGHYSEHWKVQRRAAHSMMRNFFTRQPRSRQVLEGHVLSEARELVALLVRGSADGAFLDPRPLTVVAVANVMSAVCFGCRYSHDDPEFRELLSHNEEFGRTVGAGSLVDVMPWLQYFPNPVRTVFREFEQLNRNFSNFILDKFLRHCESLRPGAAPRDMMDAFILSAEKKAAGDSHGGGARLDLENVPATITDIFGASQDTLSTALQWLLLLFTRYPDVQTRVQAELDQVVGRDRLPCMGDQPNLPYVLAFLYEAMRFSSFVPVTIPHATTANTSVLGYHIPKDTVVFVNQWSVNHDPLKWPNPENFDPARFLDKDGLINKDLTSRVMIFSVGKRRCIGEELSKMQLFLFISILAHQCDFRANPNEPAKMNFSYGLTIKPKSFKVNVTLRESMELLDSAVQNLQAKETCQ
As to the kind of experiment: Inhibition of recombinant human CYP1B1 expressed in supersomes coexpressing P450 reductase at 0.3 uM using 7-ethyl-O-resorufin as substrate after 45 mins in presence of NADPH by fluorescence assay relative to control. The settings on record: probe 7-ethyl-O-resorufin.

Data set [2] can be described thus: Drug uptake in rat plasma at 2 mg/kg, sc administered as single dose measured at 2 hrs post dose by LC-MS analysis. The class given is ADME, organism-based. A digest of the protocol: (§1)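 Rats given one subcutaneous injection of the 17β-alcohol parent at 2.0 mg/kg (0.66 mg in PG:DMSO 92:8). Plasma levels of the parent and of its 17-keto metabolite were followed over time. AUC (ng.h/mL) was calculated for each species and for the two combined.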

The nature of data set [3]: Drug metabolism in rat plasma assessed as 2-(3-pyridinyl)-3-hydroxy-estra-1,3,5(10)-trien-17-one formation at 2 mg/kg, sc administered as single dose measured at 2 hrs post dose by LC-MS analysis. The settings on record: in vivo. The class given is ADME, organism-based. A digest of the protocol: as §1
The target of another data set is T2, Cytochrome P450 1B1 (Homo sapiens, UniProt Q16678).
T2 sequence (Q16678 whole entry): T1 sequence (Q16678 whole entry)
As to the kind of experiment: Inhibition of recombinant human CYP1B1 expressed in supersomes coexpressing P450 reductase using 7-ethyl-O-resorufin as substrate after 45 mins in presence of NADPH by fluorescence assay.

Data set [4] addresses T1, CYP1B1. As to the kind of experiment: Potency index, ratio of alpha-naphthoflavone IC50 to compound IC50 for inhibition of recombinant human CYP1B1 expressed in supersomes coexpressing P450 reductase. The settings on record: read-out: Ratio IC50. In outline: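 EROD assay on recombinant human CYP1B1 with NADPH as cofactor. Resorufin ethyl ether is the substrate, and conversion to resorufin is read by fluorescence.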

In another data set the test system is Rattus norvegicus. The experiment in a line: AUC (0 to 24 hrs) in rat plasma assessed as 2-(3-pyridinyl)-3-hydroxy-estra-1,3,5(10)-trien-17-one level at 2 mg/kg, sc administered as single dose measured at 2 hrs post dose by LC-MS analysis. The settings on record: in vivo. Set-up: dose 2 mg/kg, time < 24 hr, route subcutaneous. The format is ADME, organism-based. A digest of the protocol: as §1

Data set [5] can be described thus: AUC (0 to 24 hrs) in rat plasma at 2 mg/kg, sc administered as single dose measured at 2 hrs post dose by LC-MS analysis. The class given is ADME, organism-based. Set-up: time < 24 hr, dose 2 mg/kg, route subcutaneous. In outline: as §1

Turning to `C[C@]12CC[C@@H]3c4ccc(S)cc4CC[C@H]3[C@@H]1CCC2=O`, the inhibition at 0.75 h, 0.3 µM on CYP1B1 [1] was 13.3%.

Take `C[C@]12CC[C@@H]3c4ccc(-c5cccnc5)cc4CC[C@H]3[C@@H]1CC[C@@H]2O`: at CYP1B1 [1], the inhibition at 0.75 h, 0.3 µM was determined as 19.6%.

On to `C[C@]12CC[C@@H]3c4ccc(O)c(-c5ccncc5)c4CC[C@H]3[C@@H]1CC[C@@H]2O`, for which the inhibition at 0.75 h, 0.3 µM at CYP1B1 [1] turned out to be 20.9%.

`C[C@]12CC[C@@H]3c4cc(-c5cccnc5)c(O)cc4CC[C@H]3[C@@H]1CC[C@@H]2O` showed a concentration at 2 h in data set [2] of 4 ng/mL. Further, in data set [3], the Drug metabolism was found to be 7 ng/mL. Moreover, at Cytochrome P450 1B1, the IC50 came out at 11 nM. Further, the selectivity ratio at CYP1B1 [4] amounted to 7.5. Further, the inhibition at 0.75 h, 0.3 µM on CYP1B1 [1] is 85.4%. Further, the AUC in the data set on Rattus norvegicus amounted to 33.2 ng·h/mL. Further, in data set [5], the AUC(0-t) at 24 h is 12.8 ng·h/mL.

Take `C[C@]12CC[C@@H]3c4ccc(-c5cccnc5)cc4CC[C@H]3[C@@H]1CCC2=O`: the inhibition at 0.75 h, 0.3 µM on CYP1B1 [1] is 28.2%.

For the molecule `C[C@]12CC[C@@H]3c4ccc(O)c(-c5cccnc5)c4CC[C@H]3[C@@H]1CCC2=O`, the inhibition at 0.75 h, 0.3 µM at CYP1B1 [1] worked out at 14%.

In the case of `C[C@]12CC[C@@H]3c4cc(-c5cccnc5)c(O)cc4CC[C@H]3[C@@H]1CCC2=O`, the IC50 on Cytochrome P450 1B1 is 63 nM. Besides, the inhibition at 0.75 h, 0.3 µM at CYP1B1 [1] amounted to 37.8%.

In the case of `C[C@]12CC[C@@H]3c4ccc(-c5ccncc5)cc4CC[C@H]3[C@@H]1CCC2=O`, at CYP1B1 [1], the inhibition at 0.75 h, 0.3 µM came to 6.1%.

Turning to `C[C@]12CC[C@@H]3c4ccc(O)c(-c5ccncc5)c4CC[C@H]3[C@@H]1CCC2=O`, on CYP1B1 [1], the inhibition at 0.75 h, 0.3 µM was found to be 16.9%.

`C[C@]12CC[C@@H]3c4ccc(O)c(-c5cccnc5)c4CC[C@H]3[C@@H]1CC[C@@H]2O`: on CYP1B1 [1], the inhibition at 0.75 h, 0.3 µM is 28.9%.

As for `C[C@]12CC[C@@H]3c4cc(-c5ccncc5)c(O)cc4CC[C@H]3[C@@H]1CC[C@@H]2O`, the IC50 on Cytochrome P450 1B1 is 32 nM. Also, at CYP1B1 [4], the selectivity ratio was determined as 2.5. For the same molecule, the inhibition at 0.75 h, 0.3 µM at CYP1B1 [1] came to 87.4%.

With `C[C@]12CC[C@@H]3c4cc(-c5ccncc5)c(O)cc4CC[C@H]3[C@@H]1CCC2=O`, the IC50 on Cytochrome P450 1B1 was found to be 120 nM. Also, at CYP1B1 [1], the inhibition at 0.75 h, 0.3 µM worked out at 21.3%.

As to `C[C@]12CC[C@@H]3c4ccc(-c5ccncc5)cc4CC[C@H]3[C@@H]1CC[C@@H]2O`, on CYP1B1 [1], the inhibition at 0.75 h, 0.3 µM was 19.5%.

Take `O=c1cc(-c2ccccc2)oc2c1ccc1ccccc12` [ALPHA-NAPHTHOFLAVONE]: the inhibition at 0.75 h, 0.3 µM at CYP1B1 [1] stood at 94%.

In the case of `C[C@]12CC[C@@H]3c4ccc(O)cc4CC[C@H]3[C@@H]1CC[C@@H]2O` [ESTRADIOL], the inhibition at 0.75 h, 0.3 µM on CYP1B1 [1] was 12.4%.
